From ChEMBL document CHEMBL4673330, “Preparations and antioxidant activities of sesamol and it's derivatives” (Bioorg Med Chem Lett, 2021)

assay: Antioxidant activity assessed as hydroxyl radical scavenging rate at 1 g/L relative to control; format: functional
How it was run: (§1)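 Hydroxyl radical scavenging was read as absorbance of the reaction solution at 510 nm by a fixed reaction time method. Derivatives were tested at 0.2–1.2 g/L, with sesamol as positive control. Values are means ± SD from at least eight independent experiments, each in triplicate (n = 3), with t-tests (p < 0.05).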

| SMILES | Activity [%] |
| --- | --- |
| O=c1oc2ccc3c(c2c2cc(Cl)ccc12)OCO3 | 97.4 |
| O=C(Oc1ccc2c(c1)OCO2)c1cc(Cl)ccc1Cl | 74.2 |
| Oc1ccc2c(c1)OCO2 | 70.8 |

assay: Antioxidant activity assessed as superoxide anion radical scavenging rate at 0.2 g/L relative to control; format: functional
How it was run: (§2)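 Pyrocatechol autoxidation in weak alkaline medium produces a coloured intermediate and superoxide anion; the intermediate absorbs maximally at 320 nm. Scavenging rate was measured at 0.2–1.2 g/L, with sesamol as positive control. Values are means ± SD from at least eight independent experiments, each in triplicate (n = 3), with t-tests (p < 0.05).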

| SMILES | Activity [%] |
| --- | --- |
| O=c1oc2ccc3c(c2c2cc(Cl)ccc12)OCO3 | 16.6 |
| O=C(Oc1ccc2c(c1)OCO2)c1cc(Cl)ccc1Cl | 12.1 |
| Oc1ccc2c(c1)OCO2 | 12.1 |

assay: Antioxidant activity assessed as superoxide anion radical scavenging rate at 1 g/L relative to control; format: functional; how it was run: as §2

| SMILES | Activity [%] |
| --- | --- |
| O=c1oc2ccc3c(c2c2cc(Cl)ccc12)OCO3 | 95.7 |
| O=C(Oc1ccc2c(c1)OCO2)c1cc(Cl)ccc1Cl | 69.8 |
| Oc1ccc2c(c1)OCO2 | 69.6 |

assay: Antioxidant activity assessed as superoxide anion radical scavenging rate at 0.4 g/L relative to control; format: functional; how it was run: as §2

| SMILES | Activity [%] |
| --- | --- |
| O=c1oc2ccc3c(c2c2cc(Cl)ccc12)OCO3 | 38.1 |
| O=C(Oc1ccc2c(c1)OCO2)c1cc(Cl)ccc1Cl | 27.9 |
| Oc1ccc2c(c1)OCO2 | 27.8 |

assay: Antioxidant activity assessed as superoxide anion radical scavenging rate at 1.2 g/L relative to control; format: functional; how it was run: as §2

| SMILES | Activity [%] |
| --- | --- |
| O=c1oc2ccc3c(c2c2cc(Cl)ccc12)OCO3 | 96.7 |
| O=C(Oc1ccc2c(c1)OCO2)c1cc(Cl)ccc1Cl | 70.5 |
| Oc1ccc2c(c1)OCO2 | 70.3 |

assay: Antioxidant activity assessed as hydroxyl radical scavenging rate at 0.8 g/L relative to control; format: functional; how it was run: as §1

| SMILES | Activity [%] |
| --- | --- |
| O=c1oc2ccc3c(c2c2cc(Cl)ccc12)OCO3 | 92.7 |
| O=C(Oc1ccc2c(c1)OCO2)c1cc(Cl)ccc1Cl | 70.7 |
| Oc1ccc2c(c1)OCO2 | 67.4 |

assay: Antioxidant activity assessed as reduction in lipid peroxidation by measuring antiperoxide-index at 0.2 g/L by thiobarbituric acid method relative to control; format: functional; design: scale not given: the % may be the effect or the level left
How it was run: (§3)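 Anti-lipid-peroxidation (antiperoxide index, %) was tested at 0.2–1.2 g/L, with sesamol as positive control. Values are means ± SD from at least eight independent experiments, each in triplicate (n = 3), with t-tests (p < 0.05).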

| SMILES | Activity [%] |
| --- | --- |
| O=c1oc2ccc3c(c2c2cc(Cl)ccc12)OCO3 | 16.9 |
| O=C(Oc1ccc2c(c1)OCO2)c1cc(Cl)ccc1Cl | 13 |
| Oc1ccc2c(c1)OCO2 | 12.8 |

assay: Antioxidant activity assessed as reduction of potassium ferricyanide trivalent iron into potassium ferrocyanide bivalent iron and ferrous iron by measuring eliminate efficiency at 1.2 g/L relative to control; format: functional; design: scale not given: the % may be the effect or the level left
How it was run: (§4)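 Reducing capacity was read as absorbance at 700 nm, where higher absorbance means greater reducing ability. Tested at 0.2–1.2 g/L against sesamol as positive control. Values are means from at least eight independent experiments, each in triplicate (n = 3), with t-tests (p < 0.05).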

| SMILES | Activity [%] |
| --- | --- |
| O=c1oc2ccc3c(c2c2cc(Cl)ccc12)OCO3 | 99.8 |
| O=C(Oc1ccc2c(c1)OCO2)c1cc(Cl)ccc1Cl | 76.1 |
| Oc1ccc2c(c1)OCO2 | 82.6 |

assay: Antioxidant activity assessed as reduction of potassium ferricyanide trivalent iron into potassium ferrocyanide bivalent iron and ferrous iron by measuring eliminate efficiency at 0.4 g/L relative to control; format: functional; design: scale not given: the % may be the effect or the level left; how it was run: as §4

| SMILES | Activity [%] |
| --- | --- |
| O=c1oc2ccc3c(c2c2cc(Cl)ccc12)OCO3 | 40.8 |
| O=C(Oc1ccc2c(c1)OCO2)c1cc(Cl)ccc1Cl | 31.1 |
| Oc1ccc2c(c1)OCO2 | 29.7 |

assay: Antioxidant activity assessed as reduction of potassium ferricyanide trivalent iron into potassium ferrocyanide bivalent iron and ferrous iron by measuring eliminate efficiency at 0.2 g/L relative to control; format: functional; design: scale not given: the % may be the effect or the level left; how it was run: as §4

| SMILES | Activity [%] |
| --- | --- |
| O=c1oc2ccc3c(c2c2cc(Cl)ccc12)OCO3 | 17 |
| O=C(Oc1ccc2c(c1)OCO2)c1cc(Cl)ccc1Cl | 12.9 |
| Oc1ccc2c(c1)OCO2 | 12.4 |

assay: Antioxidant activity assessed as superoxide anion radical scavenging rate at 0.6 g/L relative to control; format: functional; how it was run: as §2

| SMILES | Activity [%] |
| --- | --- |
| O=c1oc2ccc3c(c2c2cc(Cl)ccc12)OCO3 | 72.5 |
| O=C(Oc1ccc2c(c1)OCO2)c1cc(Cl)ccc1Cl | 52.9 |
| Oc1ccc2c(c1)OCO2 | 52.7 |

assay: Antioxidant activity assessed as reduction in lipid peroxidation by measuring antiperoxide-index at 0.6 g/L by thiobarbituric acid method relative to control; format: functional; design: scale not given: the % may be the effect or the level left; how it was run: as §3

| SMILES | Activity [%] |
| --- | --- |
| O=c1oc2ccc3c(c2c2cc(Cl)ccc12)OCO3 | 73.1 |
| O=C(Oc1ccc2c(c1)OCO2)c1cc(Cl)ccc1Cl | 56.1 |
| Oc1ccc2c(c1)OCO2 | 55.1 |

assay: Antioxidant activity assessed as superoxide anion radical scavenging rate at 0.8 g/L relative to control; format: functional; how it was run: as §2

| SMILES | Activity [%] |
| --- | --- |
| O=c1oc2ccc3c(c2c2cc(Cl)ccc12)OCO3 | 87 |
| O=C(Oc1ccc2c(c1)OCO2)c1cc(Cl)ccc1Cl | 63.5 |
| Oc1ccc2c(c1)OCO2 | 63.3 |

assay: Antioxidant activity assessed as reduction of potassium ferricyanide trivalent iron into potassium ferrocyanide bivalent iron and ferrous iron by measuring eliminate efficiency at 1 g/L relative to control; format: functional; design: scale not given: the % may be the effect or the level left; how it was run: as §4

| SMILES | Activity [%] |
| --- | --- |
| O=c1oc2ccc3c(c2c2cc(Cl)ccc12)OCO3 | 98.8 |
| O=C(Oc1ccc2c(c1)OCO2)c1cc(Cl)ccc1Cl | 75.3 |
| Oc1ccc2c(c1)OCO2 | 81.9 |

assay: Antioxidant activity assessed as hydroxyl radical scavenging rate at 1.2 g/L relative to control; format: functional; how it was run: as §1

| SMILES | Activity [%] |
| --- | --- |
| O=c1oc2ccc3c(c2c2cc(Cl)ccc12)OCO3 | 98.3 |
| O=C(Oc1ccc2c(c1)OCO2)c1cc(Cl)ccc1Cl | 74.9 |
| Oc1ccc2c(c1)OCO2 | 71.5 |

assay: Antioxidant activity assessed as reduction in lipid peroxidation by measuring antiperoxide-index at 0.4 g/L by thiobarbituric acid method relative to control; format: functional; design: scale not given: the % may be the effect or the level left; how it was run: as §3

| SMILES | Activity [%] |
| --- | --- |
| O=c1oc2ccc3c(c2c2cc(Cl)ccc12)OCO3 | 40.6 |
| O=C(Oc1ccc2c(c1)OCO2)c1cc(Cl)ccc1Cl | 31.1 |
| Oc1ccc2c(c1)OCO2 | 30.6 |

assay: Antioxidant activity assessed as reduction in lipid peroxidation by measuring antiperoxide-index at 0.8 g/L by thiobarbituric acid method relative to control; format: functional; design: scale not given: the % may be the effect or the level left; how it was run: as §3

| SMILES | Activity [%] |
| --- | --- |
| O=c1oc2ccc3c(c2c2cc(Cl)ccc12)OCO3 | 87.8 |
| O=C(Oc1ccc2c(c1)OCO2)c1cc(Cl)ccc1Cl | 67.3 |
| Oc1ccc2c(c1)OCO2 | 66.1 |

assay: Antioxidant activity assessed as hydroxyl radical scavenging rate at 0.4 g/L relative to control; format: functional; how it was run: as §1

| SMILES | Activity [%] |
| --- | --- |
| O=c1oc2ccc3c(c2c2cc(Cl)ccc12)OCO3 | 42.9 |
| O=C(Oc1ccc2c(c1)OCO2)c1cc(Cl)ccc1Cl | 32.6 |
| Oc1ccc2c(c1)OCO2 | 30.2 |

assay: Antioxidant activity assessed as hydroxyl radical scavenging rate at 0.2 g/L relative to control; format: functional; how it was run: as §1

| SMILES | Activity [%] |
| --- | --- |
| O=c1oc2ccc3c(c2c2cc(Cl)ccc12)OCO3 | 17.9 |
| O=C(Oc1ccc2c(c1)OCO2)c1cc(Cl)ccc1Cl | 13.6 |
| Oc1ccc2c(c1)OCO2 | 13 |

assay: Antioxidant activity assessed as reduction in lipid peroxidation by measuring antiperoxide-index at 1 g/L by thiobarbituric acid method relative to control; format: functional; design: scale not given: the % may be the effect or the level left; how it was run: as §3

| SMILES | Activity [%] |
| --- | --- |
| O=c1oc2ccc3c(c2c2cc(Cl)ccc12)OCO3 | 96.5 |
| O=C(Oc1ccc2c(c1)OCO2)c1cc(Cl)ccc1Cl | 74 |
| Oc1ccc2c(c1)OCO2 | 72.8 |

assay: Antioxidant activity assessed as hydroxyl radical scavenging rate at 0.6 g/L relative to control; format: functional; how it was run: as §1

| SMILES | Activity [%] |
| --- | --- |
| O=c1oc2ccc3c(c2c2cc(Cl)ccc12)OCO3 | 77.3 |
| O=C(Oc1ccc2c(c1)OCO2)c1cc(Cl)ccc1Cl | 58.9 |
| Oc1ccc2c(c1)OCO2 | 56.2 |

assay: Antioxidant activity assessed as reduction in lipid peroxidation by measuring antiperoxide-index at 1.2 g/L by thiobarbituric acid method relative to control; format: functional; design: scale not given: the % may be the effect or the level left; how it was run: as §3

| SMILES | Activity [%] |
| --- | --- |
| O=c1oc2ccc3c(c2c2cc(Cl)ccc12)OCO3 | 99.4 |
| O=C(Oc1ccc2c(c1)OCO2)c1cc(Cl)ccc1Cl | 76.2 |
| Oc1ccc2c(c1)OCO2 | 74.9 |

assay: Antioxidant activity assessed as reduction of potassium ferricyanide trivalent iron into potassium ferrocyanide bivalent iron and ferrous iron by measuring eliminate efficiency at 0.8 g/L relative to control; format: functional; design: scale not given: the % may be the effect or the level left; how it was run: as §4

| SMILES | Activity [%] |
| --- | --- |
| O=c1oc2ccc3c(c2c2cc(Cl)ccc12)OCO3 | 89.9 |
| O=C(Oc1ccc2c(c1)OCO2)c1cc(Cl)ccc1Cl | 68.5 |
| Oc1ccc2c(c1)OCO2 | 75.4 |

assay: Antioxidant activity assessed as reduction of potassium ferricyanide trivalent iron into potassium ferrocyanide bivalent iron and ferrous iron by measuring eliminate efficiency at 0.6 g/L relative to control; format: functional; design: scale not given: the % may be the effect or the level left; how it was run: as §4

| SMILES | Activity [%] |
| --- | --- |
| O=c1oc2ccc3c(c2c2cc(Cl)ccc12)OCO3 | 77.5 |
| O=C(Oc1ccc2c(c1)OCO2)c1cc(Cl)ccc1Cl | 59 |
| Oc1ccc2c(c1)OCO2 | 56.4 |
